Measurements published in ChEMBL document CHEMBL2010788, “Consequences of linker length alteration of the α7 nicotinic acetylcholine receptor (nAChR) agonist, SEN12333” (Bioorg Med Chem Lett, 2012).
Active and inactive are the calls of the source. No cut-off for these calls is given here.

Columns and labels:
[1] = biological target: Neuronal acetylcholine receptor; alpha4/beta2 (Rattus norvegicus, UniProt P09483+P12390); test: Displacement of [3H]epibatidine from rat alpha4beta2 nAChR expressed in […] cells after 4 hrs by liquid scintillation counting; assay type: cell-based
Sequence of Neuronal acetylcholine receptor; alpha4/beta2 (P09483 whole entry): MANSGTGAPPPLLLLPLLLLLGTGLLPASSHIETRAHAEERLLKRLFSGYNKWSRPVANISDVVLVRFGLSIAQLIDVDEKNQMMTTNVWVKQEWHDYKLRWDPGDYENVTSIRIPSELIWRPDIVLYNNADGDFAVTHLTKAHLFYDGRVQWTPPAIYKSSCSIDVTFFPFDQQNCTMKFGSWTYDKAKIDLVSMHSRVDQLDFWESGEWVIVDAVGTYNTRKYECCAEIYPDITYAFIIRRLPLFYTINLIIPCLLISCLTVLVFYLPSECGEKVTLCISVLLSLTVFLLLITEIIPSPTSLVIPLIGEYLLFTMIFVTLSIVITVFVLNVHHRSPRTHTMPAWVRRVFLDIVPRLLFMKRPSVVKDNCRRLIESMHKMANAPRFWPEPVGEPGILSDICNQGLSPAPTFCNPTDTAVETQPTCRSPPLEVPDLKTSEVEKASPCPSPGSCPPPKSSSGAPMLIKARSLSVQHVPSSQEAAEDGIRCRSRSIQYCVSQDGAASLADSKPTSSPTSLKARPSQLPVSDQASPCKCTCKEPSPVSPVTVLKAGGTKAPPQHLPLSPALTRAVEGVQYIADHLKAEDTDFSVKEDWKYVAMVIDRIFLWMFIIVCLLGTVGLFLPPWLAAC
Sequence of Neuronal acetylcholine receptor; alpha4/beta2 (P12390 whole entry): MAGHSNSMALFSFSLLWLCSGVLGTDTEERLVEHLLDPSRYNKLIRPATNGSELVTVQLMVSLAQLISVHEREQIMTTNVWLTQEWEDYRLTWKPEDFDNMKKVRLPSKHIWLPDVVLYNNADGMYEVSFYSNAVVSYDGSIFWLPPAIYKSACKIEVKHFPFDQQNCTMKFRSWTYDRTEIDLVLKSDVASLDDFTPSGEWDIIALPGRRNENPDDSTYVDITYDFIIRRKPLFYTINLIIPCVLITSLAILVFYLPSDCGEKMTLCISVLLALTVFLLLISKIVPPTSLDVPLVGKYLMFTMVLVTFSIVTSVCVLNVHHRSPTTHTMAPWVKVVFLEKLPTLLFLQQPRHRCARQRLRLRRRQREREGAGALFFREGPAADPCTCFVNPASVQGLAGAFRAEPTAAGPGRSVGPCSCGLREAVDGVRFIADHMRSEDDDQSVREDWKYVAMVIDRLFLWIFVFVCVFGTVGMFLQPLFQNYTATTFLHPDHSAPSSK
Summary of the method: (§1)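 Competition binding against racemic [³H]epibatidine. Receptor source: membrane homogenates of HEK293 cells stably transfected with the rat nAChR subtype (α3β4, α4β2 or α7). Affinity reported as Ki.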

[2] = biological target: Neuronal acetylcholine receptor; alpha3/beta4 (Rattus norvegicus, UniProt P04757+P12392); test: Displacement of [3H]epibatidine from rat alpha3beta4 nAChR expressed in […] cells after 4 hrs by liquid scintillation counting; assay type: cell-based; summary of the method: as §1
Sequence of Neuronal acetylcholine receptor; alpha3/beta4 (P04757 whole entry): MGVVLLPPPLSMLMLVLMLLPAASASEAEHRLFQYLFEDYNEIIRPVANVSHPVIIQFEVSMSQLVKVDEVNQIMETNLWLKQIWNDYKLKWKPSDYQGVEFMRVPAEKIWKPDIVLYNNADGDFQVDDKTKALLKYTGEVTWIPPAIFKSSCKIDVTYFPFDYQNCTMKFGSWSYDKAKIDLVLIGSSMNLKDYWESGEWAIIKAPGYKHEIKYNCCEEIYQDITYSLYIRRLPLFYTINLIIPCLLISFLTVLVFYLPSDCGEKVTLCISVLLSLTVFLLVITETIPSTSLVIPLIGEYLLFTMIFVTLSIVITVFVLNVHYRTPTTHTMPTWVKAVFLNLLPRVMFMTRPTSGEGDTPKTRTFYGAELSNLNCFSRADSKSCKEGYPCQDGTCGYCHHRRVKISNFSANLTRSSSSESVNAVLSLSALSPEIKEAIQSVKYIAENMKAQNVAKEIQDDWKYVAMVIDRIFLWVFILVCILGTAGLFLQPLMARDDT
Sequence of Neuronal acetylcholine receptor; alpha3/beta4 (P12392 whole entry): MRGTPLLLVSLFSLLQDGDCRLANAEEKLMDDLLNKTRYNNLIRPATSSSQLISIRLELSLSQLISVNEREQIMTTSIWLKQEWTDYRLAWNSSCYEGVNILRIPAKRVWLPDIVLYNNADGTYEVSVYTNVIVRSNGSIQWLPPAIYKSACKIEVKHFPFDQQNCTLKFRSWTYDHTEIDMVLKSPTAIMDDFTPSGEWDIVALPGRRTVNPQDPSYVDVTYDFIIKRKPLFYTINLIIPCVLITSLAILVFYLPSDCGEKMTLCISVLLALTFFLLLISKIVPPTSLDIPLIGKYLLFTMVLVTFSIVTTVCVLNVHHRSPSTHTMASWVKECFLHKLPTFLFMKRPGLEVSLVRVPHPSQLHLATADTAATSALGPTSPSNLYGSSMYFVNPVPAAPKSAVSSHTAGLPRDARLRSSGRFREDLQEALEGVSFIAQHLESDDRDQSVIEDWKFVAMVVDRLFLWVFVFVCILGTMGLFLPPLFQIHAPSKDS

[3] = biological target: T1, Neuronal acetylcholine receptor subunit alpha-7 (Rattus norvegicus, UniProt Q05941); test: Displacement of [3H]epibatidine from rat alpha7 nAChR expressed in […] cells after 4 hrs by liquid scintillation counting; assay type: cell-based; summary of the method: as §1
T1 sequence (Q05941 whole entry): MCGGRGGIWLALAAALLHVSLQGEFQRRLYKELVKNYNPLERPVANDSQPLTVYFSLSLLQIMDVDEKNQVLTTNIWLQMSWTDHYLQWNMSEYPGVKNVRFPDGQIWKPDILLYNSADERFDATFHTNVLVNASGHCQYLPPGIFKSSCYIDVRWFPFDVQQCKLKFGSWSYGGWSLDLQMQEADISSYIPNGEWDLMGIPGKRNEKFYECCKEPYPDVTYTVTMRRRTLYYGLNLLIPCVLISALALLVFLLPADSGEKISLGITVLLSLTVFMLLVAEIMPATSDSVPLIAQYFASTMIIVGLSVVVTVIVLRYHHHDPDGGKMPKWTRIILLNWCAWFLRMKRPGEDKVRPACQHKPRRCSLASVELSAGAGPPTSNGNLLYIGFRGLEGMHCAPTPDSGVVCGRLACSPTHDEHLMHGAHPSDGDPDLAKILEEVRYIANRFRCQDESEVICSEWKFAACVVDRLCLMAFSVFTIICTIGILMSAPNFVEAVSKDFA

[4] = biological target: Neuronal acetylcholine receptor subunit alpha-7 (Rattus norvegicus) (UniProt Q05941); test: Agonist activity at wild type rat recombinant alpha7 nAChR expressed in Xenopus oocyte at 100 uM by voltage clamp electrophysiology assay; assay type: functional
Sequence of Neuronal acetylcholine receptor subunit alpha-7 (Rattus norvegicus) (Q05941 whole entry): as above

[5] = biological target: Neuronal acetylcholine receptor subunit alpha-7 (Rattus norvegicus) (UniProt Q05941); test: Antagonist activity at wild type rat recombinant alpha7 nAChR expressed in Xenopus oocyte assessed as inhibition of ACh-gated current at 100 uM by voltage clamp electrophysiology assay; assay type: functional
[6] = biological target: Neuronal acetylcholine receptor subunit alpha-7 (Rattus norvegicus) (UniProt Q05941); test: Partial agonist activity at wild type rat alpha7 nAChR expressed in Xenopus oocyte by voltage clamp electrophysiology assay relative to acetylcholine; assay type: functional
[7] = biological target: T1, Neuronal acetylcholine receptor subunit alpha-7; test: Partial agonist activity at wild type rat recombinant alpha7 nAChR expressed in Xenopus oocyte by voltage clamp electrophysiology assay; assay type: functional

| SMILES | Ki [1] [µM] | Ki [2] [µM] | Ki [3] [µM] | Activity [4] | inhibition [5] | Activity [6] [%] | EC50 [7] [µM] |
| --- | --- | --- | --- | --- | --- | --- | --- |
| O=C(CCCCCN1CCOCC1)Nc1ccc(-c2cccnc2)cc1 | > 10 | > 10 | > 10 | inactive | inactive | – | – |
| O=C(CN1CCOCC1)Nc1ccc(-c2cccnc2)cc1 | > 10 | > 10 | 3.9 | inactive | inactive | – | – |
| O=C(CCN1CCOCC1)Nc1ccc(-c2cccnc2)cc1 | > 10 | > 10 | > 10 | inactive | inactive | – | – |
| O=C(CCCN1CCOCC1)Nc1ccc(-c2cccnc2)cc1 | > 10 | > 10 | > 10 | inactive | inactive | – | – |
| O=C(CCCCN1CCOCC1)Nc1ccc(-c2cccnc2)cc1 | > 10 | > 10 | 0.5 | – | – | 11 | 9.5 |
